PME-1 inh = PME-1 (human) inhibition. Q9Y570. recombinant PME-1, FP-Rh probe fluorescence polarization. inhibition, % at 5.9 µM. 320,000 compounds, 0.53% hits. AID 2130;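 active = inhibition above the campaign mean of all compounds plus 3 SD, cut at about 26% in these data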;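 also: competitive labeling of PME-1 active site by serine hydrolase directed probe; inhibitors block probe labeling so polarization falls and inhibition rises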
Fam108B inh = counter-screen for RBBP9 inhibitors: inhibitors of mouse Fam108B; recombinant Fam108B, FP-Rh probe fluorescence polarization; inhibition, % at 9.51 µM; 300,000 compounds, 0.33% hits; AID 1947;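 active = inhibition above the screen mean inhibition plus 3 SD, computed separately per campaign, cut at about 18% in these data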;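 also: inhibitors lower polarization as less probe binds the enzyme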
PRMT1 inh = blocks human protein arginine methyltransferase 1 | Q99873 | recombinant PRMT1, activity-based probe fluorescence polarization | inhibition, % at 2.79 µM | 370,000 compounds, 1.3% hits;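 active = inhibition above about 21% made by adding two undisclosed values, limit read from the data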
GSTO1 inh = counter-screen for RBBP9 inhibitors: inhibitors of human GSTO1 | AID 1974 | 300,000 compounds, 1.1% hits | recombinant GSTO1, activity-based probe fluorescence polarization | P78417 | inhibition, % at 5.96 µM;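 active = inhibition above the campaign mean inhibition plus 3 SD, cut at about 35% in these data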
Target sequence (P78417 whole entry, looked up): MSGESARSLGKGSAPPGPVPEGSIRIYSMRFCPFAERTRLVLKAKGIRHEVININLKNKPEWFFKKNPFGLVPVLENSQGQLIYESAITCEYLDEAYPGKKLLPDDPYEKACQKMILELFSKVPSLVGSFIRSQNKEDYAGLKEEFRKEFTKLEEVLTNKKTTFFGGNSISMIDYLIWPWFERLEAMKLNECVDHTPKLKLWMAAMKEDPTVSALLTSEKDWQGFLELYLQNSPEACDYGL
PAD4 inh = inhibitors of human PAD4; recombinant PAD4, RCA probe fluorescence polarization; 330,000 compounds, 0.41% hits; inhibition, % at 6.36 µM; AID 485272; Q9UM07;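 active = percent inhibition above a cutoff equal to the mean of all tested compounds plus 3 SD, cut at about 15% in these data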
RBBP9 inh = blocks human serine hydrolase RBBP9. O75884. recombinant RBBP9, FP-Rh probe fluorescence polarization. inhibition, % at 7.94 µM. 220,000 compounds, 0.2% hits;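 active = inhibition above the campaign mean of all tested compounds plus 3 SD, cut at about 14% in these data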
Target sequence (O75884 whole entry, looked up): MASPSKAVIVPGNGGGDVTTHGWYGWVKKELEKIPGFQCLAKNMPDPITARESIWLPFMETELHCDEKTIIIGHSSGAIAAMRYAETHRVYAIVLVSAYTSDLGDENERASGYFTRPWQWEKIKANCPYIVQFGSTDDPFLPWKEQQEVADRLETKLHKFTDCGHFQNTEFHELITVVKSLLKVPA
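Test system: recombinant human RBBP9; Timing: 30 min then 45 min, 25 °C; Detection: fluorescence polarization; Control set: RBBP9 with DMSO as uninhibited control, no-protein wells as full inhibition; Compound dosing: one concentration, 7.94 µM nominal, 0.794% DMSO; Probe or stimulus: FP-Rh activity-based probe, 375 nM before mixing.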
RBBP9 inh conf = human RBBP9 inhibition, confirmation | shares compounds with RBBP9 inh | recombinant RBBP9, FP-Rh probe fluorescence polarization | inhibition, % at 7.94 µM | 410 compounds, 36% hits | AID 1537;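 active = inhibition above the hit cutoff derived for the primary screen, cut at about 15% in these data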
Fam108b confirm = Fam108b (mouse) hydrolase inhibition, confirmation assay. inhibition, % at 9.51 µM. recombinant Fam108b, FP-Rh probe fluorescence polarization. 930 compounds, 44% hits. shares compounds with Fam108B inh;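 active = inhibition above a limit from the primary screen, the mean over all compounds plus 3 SD, cut at about 19% in these data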;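 also: inhibitors free the probe so polarization falls as inhibition rises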
Fam108b ABPP HTS = mouse ABHD17B inhibition. recombinant Fam108b, gel-based ABPP, fluorophosphonate probe. inhibition, % at 20 µM. shares compounds with Fam108B inh. 260 compounds, 44% hits; in the data active = inhibition above about 40%
GSTO1 confirm = GSTO1 (human) inhibition, confirmation; 2,400 compounds, 54% hits; inhibition, % at 5.96 µM; AID 2176; shares compounds with GSTO1 inh; recombinant GSTO1, probe fluorescence polarization;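 active = inhibition above the primary screen's cutoff, its mean inhibition plus 3 SD, cut at about 35% in these data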;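 also: loss of polarization as inhibitors block binding of rhodamine sulfonate ester activity probe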
Large screens that a line does not name were inactive (follow-up assays come after a bar, where shown); ! = a repeat was not active. This is a sample that favours compounds with a hit; in the whole collection about 2.3% have one here.

COc1cc(/C=C/c2nc3ccccc3c(=O)n2-c2ccccc2O)ccc1O	none (no result: RBBP9 inh)
CCCCn1c(O)c(C=NCCN2CCCCC2)c(=O)[nH]c1=O	none
Cc1ccccc1-n1c(O)c(C=Nc2ccc(N(C)C)cc2)c(=O)[nH]c1=O	PRMT1 inh 21.2, GSTO1 inh 45.2 | GSTO1 confirm inactive
O=C(c1ccccc1)c1ccccc1N=Cc1c(O)[nH]c(=O)[nH]c1=O	none
CCC(C)NC(=O)c1c(N)n(Cc2ccc3c(c2)OCO3)c2nc3ccccc3nc12 (configuration not stated)	GSTO1 inh 52.6 | GSTO1 confirm inactive
CN1CCc2nc3sc(C#N)c(N)c3c(-c3cccs3)c2C1	none
CCN(CC)c1ccc(/C=C2/C(=O)NC(=O)N(CC3CCCO3)C2=O)cc1 (configuration not stated)	GSTO1 inh 43.1 | GSTO1 confirm inactive
Cc1ccc2c(c1Cl)NC(C(=O)O)C1CC(Sc3ccccc3[N+](=O)[O-])C(Cl)C21 (configuration not stated)	Fam108B inh 27, GSTO1 inh 36 (no result: PRMT1 inh) | Fam108b confirm inactive
CN(C)[C@@H]1C(=O)C(C(N)=O)=C(O)[C@@]2(O)C(=O)C3=C(O)c4c(O)cccc4[C@@](C)(O)C3[C@H](O)C12 (some centres not stated)	Fam108B inh 32.0!, PRMT1 inh 36.5, GSTO1 inh 62.2 (no result: RBBP9 inh) | Fam108b confirm 34.3 | GSTO1 confirm 65.7!
CC(C)(C)OC(=O)c1c(N)n(Cc2ccco2)c2nc3ccccc3nc12	PRMT1 inh 21.2, GSTO1 inh 56.4, PAD4 inh 18.6 | GSTO1 confirm inactive
CN1CCc2nc(N)c(C#N)c(-c3ccccc3)c2C1	GSTO1 inh 36
CC1CCSP(=O)(Oc2ccccc2)O1 (configuration not stated)	none
CN(C)C1C(=O)C(C(N)=O)=C(O)C2(O)C(=O)C3=C(O)c4c(O)cccc4C(C)(O)C3CC12 (configuration not stated)	GSTO1 inh 69.5 (no result: PRMT1 inh, RBBP9 inh) | GSTO1 confirm inactive
CN1CN(c2ccccc2)C2(CCN(CCCSc3ccccc3NC(=O)/C=C/c3ccccc3)CC2)C1=O	none (no result: PME-1 inh, Fam108B inh, GSTO1 inh, PAD4 inh, RBBP9 inh)
O=NN1CCCCC1	none (no result: Fam108B inh, GSTO1 inh, RBBP9 inh)
CCN(CC)C(=O)c1ccc2c(c1)C1C(Cl)C(Sc3ccccc3[N+](=O)[O-])CC1C(C(=O)O)N2 (configuration not stated)	Fam108B inh 47, GSTO1 inh 52, RBBP9 inh 28 (no result: PRMT1 inh) | RBBP9 inh conf inactive | Fam108b confirm inactive | GSTO1 confirm 49
CN(C)[C@@H]1C(=O)C(C(N)=O)=C(O)[C@@]2(O)C(=O)C3=C(O)c4c(O)cccc4[C@@](C)(O)[C@H]3C[C@@H]12	Fam108B inh 52.3, GSTO1 inh 65.8 (no result: PRMT1 inh, RBBP9 inh) | Fam108b confirm 55.4
O=C1NC(=O)C(Nc2ccccc2)C(=O)N1	none (no result: PME-1 inh, Fam108B inh, GSTO1 inh, PAD4 inh, RBBP9 inh)
O=C1NC(=O)C(=CN2CCc3ccccc32)C(=O)N1	GSTO1 inh 39.3 | GSTO1 confirm inactive
Cc1ccccc1N1C(=O)/C(=C/c2ccco2)C(=O)NC1=S	Fam108B inh 77, GSTO1 inh 36 (no result: PRMT1 inh, RBBP9 inh) | Fam108b confirm 68 | Fam108b ABPP HTS 70
O=P1(Oc2ccccc2)C[C@@H](O)[C@@H](O)[C@H](COCc2ccccc2)O1 (some centres not stated)	GSTO1 inh 72.6 (no result: RBBP9 inh) | GSTO1 confirm inactive
O=c1c2ccccc2nc(/C=C/c2ccc(O)cc2)n1-c1ccccc1O	none
CCOc1ccc(N2C(=O)/C(=C/c3ccco3)C(=O)NC2=S)cc1	none (no result: PRMT1 inh, RBBP9 inh)
COC(=O)C1=C(c2ccc(Cl)c(C(F)(F)F)c2)C[C@@H]2CC[C@H]1N2C(=O)N1CCOCC1	none (no result: Fam108B inh, GSTO1 inh, RBBP9 inh)
COc1ccc(C(=O)C2CCCN(CC3CCCCC3)C2)cc1OC (configuration not stated)	none (no result: PME-1 inh, Fam108B inh, GSTO1 inh, PAD4 inh, RBBP9 inh)
COCCCn1c(N)c(C(=O)NCc2ccco2)c2nc3ccccc3nc21	GSTO1 inh 75.9 | GSTO1 confirm inactive
CCOP1(=S)Oc2cc3c(cc2C(C(=O)OC)(C(F)(F)F)O1)OCO3 (configuration not stated)	none
